Laboratory results reported in ChEMBL document CHEMBL1125314, “Synthesis and evaluation of 2-pyridinone derivatives as HIV-1 specific reverse transcriptase inhibitors. 1. Phthalimidoalkyl and -alkylamino analogues” (J Med Chem, 1992).

Experiments:
[1] = molecular target: Human immunodeficiency virus type 1 reverse transcriptase (Human immunodeficiency virus 1, UniProt Q72547); assay: Inhibition of HIV-1 reverse transcriptase.
[2] = The compound was tested for hydrolysis rate at pH 7; format: ADME; details: buffer
In short: (§1)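 Aqueous hydrolysis of the (aminomethyl)phthalimides followed at pH 7, 8.2 (the pH used for the RT enzyme measurements) and 9.0. Results are expressed as the observed rate constant k_obs in units of 10⁻³ min⁻¹.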

[3] = The compound was tested for hydrolysis rate at pH 8.2; format: ADME; details: buffer; in short: as §1
[4] = The compound was tested for hydrolysis rate at pH 9; format: ADME; details: buffer; in short: as §1

| SMILES | IC50 [1] | k obs [2] | k obs [3] | k obs [4] |
| --- | --- | --- | --- | --- |
| CCCCc1cc(NCN2C(=O)c3ccccc3C2=O)c(O)nc1C | 0.128 µM | – | – | – |
| Cc1cc(NCN2C(=O)c3ccccc3C2=O)c(O)nc1C | 0.218 µM | – | – | – |
| CCCc1cc(NCN2C(=O)c3ccccc3C2=O)c(=O)[nH]c1C | 0.058 µM | – | – | – |
| CCc1cc(NCCCN2C(=O)c3ccccc3C2=O)c(=O)[nH]c1C | 190 µM | – | – | – |
| CCC1=C(C)NC(OC)C(CCCN2C(=O)c3ccccc3C2=O)=C1 (stereo not given) | > 300 µM | – | – | – |
| CCC1=C(C)NC(OC)C(C(O)CN2C(=O)c3ccccc3C2=O)=C1 (stereo not given) | > 300 µM | – | – | – |
| CCc1cc(/C=C/N2C(=O)c3ccccc3C2=O)c(=O)[nH]c1C | 54 µM | – | – | – |
| CCc1cc(CN2C(=O)c3ccccc3C2=O)c(=O)[nH]c1C | 26.5 µM | – | – | – |
| O=C1c2ccccc2C(=O)N1CNc1cccnc1O | 1.66 µM | 0.00085 min⁻¹ | 0.0039 min⁻¹ | 0.02417 min⁻¹ |
| CCC1=C(C)NC(OC)C(CCN2C(=O)c3ccccc3C2=O)=C1 (stereo not given) | 6.2 µM | – | – | – |
| CCc1cc(C(O)CN2C(=O)c3ccccc3C2=O)c(O)nc1C (stereo not given) | > 300 µM | – | – | – |
| O=C1c2ccccc2C(=O)N1CCc1cccnc1O | > 300 µM | – | – | – |
| CCc1cc(NCCN2C(=O)c3ccccc3C2=O)c(=O)[nH]c1C | 45 µM | – | – | – |
| CCc1nc(O)c(NCN2C(=O)c3ccccc3C2=O)cc1C | 0.887 µM | 0.00722 min⁻¹ | 0.01001 min⁻¹ | 0.03627 min⁻¹ |
| Cc1ccc(NCN2C(=O)c3ccccc3C2=O)c(=O)[nH]1 | 8.1 µM | 0.00424 min⁻¹ | 0.0073 min⁻¹ | 0.027 min⁻¹ |
| CCC1=C(C)NC(OC)C(C(=O)CN2C(=O)c3ccccc3C2=O)=C1 (stereo not given) | > 300 µM | – | – | – |
| CCc1cc(CCCN2C(=O)c3ccccc3C2=O)c(O)nc1C | 210 µM | – | – | – |
| O=C1c2ccccc2C(=O)N1CNc1cc2c(nc1O)CCCC2 | 3.7 µM | 0.00777 min⁻¹ | 0.013 min⁻¹ | 0.03678 min⁻¹ |
| CCC1=C(C)NC(OC)C(CN2C(=O)c3ccccc3C2=O)=C1 (stereo not given) | 16 µM | – | – | – |
| CCc1cc(C(=O)CN2C(=O)c3ccccc3C2=O)c(=O)[nH]c1C | > 300 µM | – | – | – |
| CCc1cc(NCN2C(=O)c3ccccc3C2=O)c(O)nc1C | – | 0.00624 min⁻¹ | 0.0101 min⁻¹ | 0.0243 min⁻¹ |
